ChEMBL document CHEMBL3259591, “Three new cembranoid-type diterpenes from Red Sea soft coral Sarcophyton glaucum: isolation and antiproliferative activity against HepG2 cells” (Eur J Med Chem, 2014)

Experiments:
HepG2 [1] = assay: Cytotoxicity against human HepG2 cells after 96 hrs by […]; type: functional, cell-based; details: HepG2, 96 h
Procedure, shortened: (§1)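 Cells seeded at 10 × 10^3/well and held 24 h at 37 °C, 5% CO2. Serum-free RPMI-1640 then added with sample at final 1000, 500, 200, 100, 50, 20, 10 µg/mL (DMSO ≤1% v/v). Incubated 96 h, then rinsed and fixed in 3.7% formaldehyde in saline for ≥20 min. IC50 taken as 50% loss of monolayer, from a straight-line fit of dose-response data.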

MCF7 = assay: Cytotoxicity against human MCF7 cells after 96 hrs by […]; type: functional, cell-based; details: MCF7, 96 h; procedure, shortened: as §1
A549 = assay: Cytotoxicity against human A549 cells after 96 hrs by […]; type: functional, cell-based; details: A549, 96 h; procedure, shortened: as §1
PC-3 [2] = assay: Cytotoxicity against human PC3 cells after 96 hrs […]; type: functional, cell-based; details: PC-3, 96 h; procedure, shortened: as §1
Vero = assay: Cytotoxicity against african green monkey Vero cells after 96 hrs […]; type: cell-based; details: chlorocebus sabaeus; procedure, shortened: as §1
PC-3 [3] = assay: Cell cycle arrest in human PC3 cells assessed as reduction in cells at S-phase after 24 hrs by flow cytometry (reference value: 32.12 +/- 0.9%); type: functional; parameters: scale not given: the % may be the effect or the level left
PC-3 [4] = assay: Cell cycle arrest in human PC3 cells assessed as increase in cells at G0/G1-phase after 24 hrs by flow cytometry (reference value: 49.80 +/- 0.6%); type: functional
PC-3 [5] = assay: Induction of apoptosis in human PC3 cells assessed as increase in caspase-3 concentration by colorimetric assay relative to untreated control; type: functional
PC-3 [6] = assay: Induction of apoptosis in human PC3 cells assessed as viable cells after 24 hrs using annexin V/propidium iodide double staining by flow cytometry (reference value: 99.60 %); type: functional
PC-3 [7] = assay: Induction of apoptosis in human PC3 cells assessed as early apoptotic cells after 24 hrs using annexin V/propidium iodide double staining by flow cytometry (reference value: 0.00 %); type: functional
PC-3 [8] = assay: Induction of apoptosis in human PC3 cells assessed as late apoptotic cells after 24 hrs using annexin V/propidium iodide double staining by flow cytometry (reference value: 0.03 %); type: functional
PC-3 [9] = assay: Induction of apoptosis in human PC3 cells assessed as necrotic cells after 24 hrs using annexin V/propidium iodide double staining by flow cytometry (reference value: 0.640.36 %); type: functional
HepG2 [10] = assay: Cell cycle arrest in human HepG2 cells assessed as increase in cells at G0/G1-phase after 24 hrs by flow cytometry (reference value: 44.74 +/- 0.6%); type: functional
HepG2 [11] = assay: Cell cycle arrest in human HepG2 cells assessed as reduction in cells at S-phase after 24 hrs by flow cytometry (reference value: 43.65 +/- 1.1%); type: functional; parameters: scale not given: the % may be the effect or the level left
HepG2 [12] = assay: Induction of apoptosis in human HepG2 cells assessed as increase in caspase-3 concentration by colorimetric assay relative to untreated control; type: functional
HepG2 [13] = assay: Induction of apoptosis in human HepG2 cells assessed as viable cells after 24 hrs using annexin V/propidium iodide double staining by flow cytometry (reference value: 99.35 %); type: functional
HepG2 [14] = assay: Induction of apoptosis in human HepG2 cells assessed as early apoptotic cells after 24 hrs using annexin V/propidium iodide double staining by flow cytometry (reference value: 0.00 %); type: functional
HepG2 [15] = assay: Induction of apoptosis in human HepG2 cells assessed as late apoptotic cells after 24 hrs using annexin V/propidium iodide double staining by flow cytometry (reference value: 0.01 %); type: functional
HepG2 [16] = assay: Induction of apoptosis in human HepG2 cells assessed as necrotic cells after 24 hrs using annexin V/propidium iodide double staining by flow cytometry (reference value: 0.64 %); type: functional

| Structure (SMILES) | IC50 (HepG2 [1]) [µM] | IC50 (MCF7) [µM] | IC50 (A549) [µM] | IC50 (PC-3 [2]) [µM] | Activity (Vero) | Activity (PC-3 [3]) [%] | Activity (PC-3 [4]) [%] | fold change (FC) (PC-3 [5]) | Activity (PC-3 [6]) [%] | Activity (PC-3 [7]) [%] | Activity (PC-3 [8]) [%] | Activity (PC-3 [9]) [%] | Activity (HepG2 [10]) [%] | Activity (HepG2 [11]) [%] | fold change (FC) (HepG2 [12]) | Activity (HepG2 [13]) [%] | Activity (HepG2 [14]) [%] | Activity (HepG2 [15]) [%] | Activity (HepG2 [16]) [%] |
| --- | --- | --- | --- | --- | --- | --- | --- | --- | --- | --- | --- | --- | --- | --- | --- | --- | --- | --- | --- |
| C=C1CC[C@@H]2[C@H]([C@@H]3[C@H](C)CC[C@H]13)C2(C)C | 20 | 20 | 98.4 | 9.3 | Non-toxic | 23.29 | 64.83 | 2.1 | 91.85 | 1.63 | 2.18 | 4.34 |  |  |  |  |  |  |  |
| C/C1=C/C2OC(C)(CCCC/C(C)=C\CC1)C(O)C2C(C)C (stereo not drawn) | 20 |  | 197 | 31.5 | Non-toxic |  |  |  |  |  |  |  | 53.57 | 8.33 | 2.6 | 93.61 | 1.22 | 2.18 | 2.99 |
| CC1=C2CC[C@@H]3O[C@]3(C)CC/C(C)=C/CC/C(C)=C/[C@@H]2OC1=O | 94 | 25 | 73.8 | 216 | Non-toxic |  |  |  |  |  |  |  |  |  |  |  |  |  |  |
| CC1=C2CC[C@H]3O[C@]3(C)CC/C(C)=C\CC/C(C)=C/[C@H]2OC1=O | 20 | 29 | 201 | 112 | Non-toxic |  |  |  |  |  |  |  | 51.9 | 7.11 | 2 | 93.93 | 1.23 | 1.76 | 3.08 |
| COc1cccc2c1C(=O)c1c(O)c3c(c(O)c1C2=O)C[C@@](O)(C(=O)CO)C[C@@H]3O[C@H]1C[C@H](N)[C@H](O)[C@H](C)O1 [DOXORUBICIN] | 0.48 |  |  | 0.5 | Non-toxic |  |  |  |  |  |  |  |  |  |  |  |  |  |  |
